How the values were obtained:
[1] = target: Dual specificity mitogen-activated protein kinase kinase 2 (Homo sapiens) (UniProt P36507); assay: Inhibition of MEK2 at 3 uM
[2] = target: Platelet-derived growth factor receptor beta (Homo sapiens) (UniProt P09619); assay: Inhibition of PDGFRB at 3 uM
[3] = target: Casein kinase I isoform epsilon (Homo sapiens) (UniProt P49674); assay: Inhibition of CSNK1E at 3 uM
[4] = target: CYP2C9 (Homo sapiens, UniProt P11712); assay: Inhibition of human CYP2C9 at 10 uM; assay type: ADME
[5] = target: Death-associated protein kinase 2 (Homo sapiens) (UniProt Q9UIK4); assay: Inhibition of DAPK2 at 3 uM
[6] = target: Serine/threonine-protein kinase Chk1 (Homo sapiens) (UniProt O14757); assay: Inhibition of CHEK1 at 3 uM
Sequence of Serine/threonine-protein kinase Chk1 (Homo sapiens) (O14757 whole entry): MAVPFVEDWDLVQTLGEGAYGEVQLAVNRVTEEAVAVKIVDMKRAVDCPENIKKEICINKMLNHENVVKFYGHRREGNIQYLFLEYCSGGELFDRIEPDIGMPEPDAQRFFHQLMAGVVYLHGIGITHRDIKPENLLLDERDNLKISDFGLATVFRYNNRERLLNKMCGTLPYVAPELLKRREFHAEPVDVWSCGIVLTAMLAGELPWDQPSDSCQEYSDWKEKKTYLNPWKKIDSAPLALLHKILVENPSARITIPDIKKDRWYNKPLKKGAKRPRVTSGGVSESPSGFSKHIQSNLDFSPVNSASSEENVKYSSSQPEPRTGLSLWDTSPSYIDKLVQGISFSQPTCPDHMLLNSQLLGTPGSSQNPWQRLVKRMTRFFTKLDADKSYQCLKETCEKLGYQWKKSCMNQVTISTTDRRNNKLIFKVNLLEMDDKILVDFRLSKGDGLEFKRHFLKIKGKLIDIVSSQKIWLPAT

[7] = target: TGF-beta receptor type-1 (Homo sapiens) (UniProt P36897); assay: Inhibition of TGFBR1 at 3 uM
[8] = target: Adenosine receptor A2a (Homo sapiens) (UniProt P29274); assay: Inhibition of human adenosine A2A receptor at 3 uM
In short: (§1)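 Counter-screen binding/enzyme panel at single 3 μM, n=2; results as percent inhibition. Species per target as listed (rat NMDA, GABAA sites; human receptors, transporters; rabbit ACE).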

[9] = target: Serine/threonine-protein kinase MRCK gamma (Homo sapiens) (UniProt Q6DT37); assay: Inhibition of DMPK2 at 3 uM
[10] = target: Dual specificity mitogen-activated protein kinase kinase 1 (Homo sapiens) (UniProt Q02750); assay: Inhibition of MEK1 at 3 uM
[11] = target: Receptor tyrosine-protein kinase erbB-2 (Homo sapiens) (UniProt P04626); assay: Inhibition of ERBB2 at 3 uM
In short: (§2)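 Single-concentration kinase panel scoring: each value is the percentage of enzyme activity remaining relative to a DMSO-only control. An activity statistically indistinct from DMSO control was scored "no hit".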

[12] = target: Serine/threonine-protein kinase Nek9 (Homo sapiens) (UniProt Q8TD19); assay: Inhibition of NEK9 at 3 uM
[13] = target: 3-phosphoinositide-dependent protein kinase 1 (Homo sapiens) (UniProt O15530); assay: Inhibition of PDPK1 at 3 uM
[14] = target: Myosin-IIIa (Homo sapiens) (UniProt Q8NEV4); assay: Inhibition of MYO3A at 3 uM
[15] = target: RAC-alpha serine/threonine-protein kinase (Homo sapiens, UniProt P31749); assay: Inhibition of AKT1 at 3 uM
Sequence of RAC-alpha serine/threonine-protein kinase (P31749 whole entry): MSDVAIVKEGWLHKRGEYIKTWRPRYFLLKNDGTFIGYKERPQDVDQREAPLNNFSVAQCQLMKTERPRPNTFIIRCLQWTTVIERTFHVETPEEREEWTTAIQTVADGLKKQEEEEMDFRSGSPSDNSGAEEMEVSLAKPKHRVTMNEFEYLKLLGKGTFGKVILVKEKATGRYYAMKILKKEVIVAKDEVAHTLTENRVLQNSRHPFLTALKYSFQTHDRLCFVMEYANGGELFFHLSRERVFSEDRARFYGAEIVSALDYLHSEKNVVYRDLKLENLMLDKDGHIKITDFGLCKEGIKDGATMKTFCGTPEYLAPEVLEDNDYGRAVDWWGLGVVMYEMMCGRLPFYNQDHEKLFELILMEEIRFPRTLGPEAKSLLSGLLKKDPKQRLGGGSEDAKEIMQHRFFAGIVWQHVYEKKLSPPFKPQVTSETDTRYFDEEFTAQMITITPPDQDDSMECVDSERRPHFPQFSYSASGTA

[16] = tested on: Tyrosine-protein kinase ABL1 (Homo sapiens), P00519 [F317I]; assay: Inhibition of ABL1 F317I mutant at 3 uM
[17] = target: High affinity nerve growth factor receptor (Homo sapiens) (UniProt P04629); assay: Inhibition of TRKA at 3 uM
[18] = target: Tyrosine-protein kinase Tec (Homo sapiens) (UniProt P42680); assay: Inhibition of TEC at 3 uM
[19] = target: D(3) dopamine receptor (Homo sapiens) (UniProt P35462); assay: Inhibition of human dopamine D3 receptor at 3 uM; in short: as §1
[20] = target: Serine/threonine-protein kinase 25 (Homo sapiens) (UniProt O00506); assay: Inhibition of YSK1 at 3 uM
Sequence of Serine/threonine-protein kinase 25 (Homo sapiens) (O00506 whole entry, looked up): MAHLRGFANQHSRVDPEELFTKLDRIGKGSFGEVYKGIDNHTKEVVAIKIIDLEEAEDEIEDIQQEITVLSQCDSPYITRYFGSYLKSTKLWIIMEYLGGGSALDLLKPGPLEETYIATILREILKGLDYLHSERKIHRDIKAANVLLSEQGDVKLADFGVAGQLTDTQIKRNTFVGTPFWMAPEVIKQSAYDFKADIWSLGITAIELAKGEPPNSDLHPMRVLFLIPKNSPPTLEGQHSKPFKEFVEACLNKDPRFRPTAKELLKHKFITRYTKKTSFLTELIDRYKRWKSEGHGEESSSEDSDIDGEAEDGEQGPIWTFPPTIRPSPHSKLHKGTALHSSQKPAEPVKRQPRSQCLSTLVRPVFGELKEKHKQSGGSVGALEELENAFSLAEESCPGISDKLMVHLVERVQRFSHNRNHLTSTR

[21] = target: Homeodomain-interacting protein kinase 1 (Homo sapiens) (UniProt Q86Z02); assay: Inhibition of HIPK1 at 3 uM
[22] = target: BMP-2-inducible protein kinase (Homo sapiens) (UniProt Q9NSY1); assay: Inhibition of BIKE at 3 uM
[23] = target: Mitogen-activated protein kinase 11 (Homo sapiens) (UniProt Q15759); assay: Inhibition of p38-beta at 3 uM
[24] = target: Delta-type opioid receptor (Homo sapiens) (UniProt P41143); assay: Inhibition of human delta opioid receptor at 3 uM; in short: as §1
Sequence of Delta-type opioid receptor (Homo sapiens) (P41143 whole entry): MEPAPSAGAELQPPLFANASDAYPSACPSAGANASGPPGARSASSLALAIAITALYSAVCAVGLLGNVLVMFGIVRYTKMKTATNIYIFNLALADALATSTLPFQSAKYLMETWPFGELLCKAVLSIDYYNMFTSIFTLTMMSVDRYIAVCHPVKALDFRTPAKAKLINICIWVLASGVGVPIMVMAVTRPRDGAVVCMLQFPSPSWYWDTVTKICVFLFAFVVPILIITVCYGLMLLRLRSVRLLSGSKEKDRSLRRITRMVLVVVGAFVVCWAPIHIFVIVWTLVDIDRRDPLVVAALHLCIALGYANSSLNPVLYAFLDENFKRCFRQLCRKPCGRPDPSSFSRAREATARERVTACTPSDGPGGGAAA

[25] = target: Mitogen-activated protein kinase 7 (Homo sapiens) (UniProt Q13164); assay: Inhibition of ERK5 at 3 uM; in short: as §2
[26] = target: Calcium/calmodulin-dependent protein kinase type IV (Homo sapiens) (UniProt Q16566); assay: Inhibition of CAMK4 at 3 uM
[27] = target: Serine/threonine-protein kinase Nek5 (Homo sapiens) (UniProt Q6P3R8); assay: Inhibition of NEK5 at 3 uM
[28] = target: Maternal embryonic leucine zipper kinase (Homo sapiens) (UniProt Q14680); assay: Inhibition of MELK at 3 uM
Sequence of Maternal embryonic leucine zipper kinase (Homo sapiens) (Q14680 whole entry, looked up): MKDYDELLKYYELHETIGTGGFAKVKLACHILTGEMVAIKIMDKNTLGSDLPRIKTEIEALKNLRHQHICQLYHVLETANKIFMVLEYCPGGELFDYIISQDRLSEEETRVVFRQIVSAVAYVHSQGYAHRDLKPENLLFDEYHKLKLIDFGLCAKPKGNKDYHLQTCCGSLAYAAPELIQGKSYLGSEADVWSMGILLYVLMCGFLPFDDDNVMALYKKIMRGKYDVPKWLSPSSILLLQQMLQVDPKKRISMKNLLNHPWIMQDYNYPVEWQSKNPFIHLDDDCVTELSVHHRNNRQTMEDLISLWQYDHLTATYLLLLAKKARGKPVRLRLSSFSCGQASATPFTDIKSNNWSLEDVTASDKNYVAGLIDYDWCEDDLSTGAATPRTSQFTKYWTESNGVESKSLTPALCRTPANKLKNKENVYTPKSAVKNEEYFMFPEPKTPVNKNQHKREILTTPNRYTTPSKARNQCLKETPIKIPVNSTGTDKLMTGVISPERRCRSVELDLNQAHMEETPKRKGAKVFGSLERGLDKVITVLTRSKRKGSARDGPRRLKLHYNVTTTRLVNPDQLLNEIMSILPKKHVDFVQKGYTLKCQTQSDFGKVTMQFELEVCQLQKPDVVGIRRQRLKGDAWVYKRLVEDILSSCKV

[29] = target: BDNF/NT-3 growth factors receptor (Homo sapiens) (UniProt Q16620); assay: Inhibition of TRKB at 3 uM
[30] = target: Mitogen-activated protein kinase 9 (Homo sapiens) (UniProt P45984); assay: Inhibition of JNK2 at 3 uM
[31] = tested on: Serine/threonine-protein kinase B-raf (Homo sapiens), P15056 [V600E]; assay: Inhibition of BRAF V600E mutant at 3 uM
[32] = target: Glutamate NMDA receptor (Rattus norvegicus) (UniProt P35439+Q00959+Q00960+Q00961+Q62645+Q8VHN2+Q9R1M7); assay: Displacement of phencyclidine from rat NMDA receptor at 3 uM; assay type: protein-complex assay; in short: as §1
[33] = target: Serine/threonine-protein kinase LATS2 (Homo sapiens) (UniProt Q9NRM7); assay: Inhibition of LATS2 at 3 uM
[34] = target: Activin receptor type-1-like (Homo sapiens) (UniProt P37023); assay: Inhibition of ACVRL1 at 3 uM
[35] = target: Serine/threonine-protein kinase pim-3 (Homo sapiens) (UniProt Q86V86); assay: Inhibition of PIM3 at 3 uM
[36] = target: Myosin-IIIb (Homo sapiens) (UniProt Q8WXR4); assay: Inhibition of MYO3B at 3 uM
[37] = target: Mitogen-activated protein kinase kinase kinase 4 (Homo sapiens) (UniProt Q9Y6R4); assay: Inhibition of MAP3K4 at 3 uM
[38] = target: Serine/threonine-protein kinase PAK 1 (Homo sapiens) (UniProt Q13153); assay: Inhibition of PAK1 at 3 uM
Sequence of Serine/threonine-protein kinase PAK 1 (Homo sapiens) (Q13153 whole entry): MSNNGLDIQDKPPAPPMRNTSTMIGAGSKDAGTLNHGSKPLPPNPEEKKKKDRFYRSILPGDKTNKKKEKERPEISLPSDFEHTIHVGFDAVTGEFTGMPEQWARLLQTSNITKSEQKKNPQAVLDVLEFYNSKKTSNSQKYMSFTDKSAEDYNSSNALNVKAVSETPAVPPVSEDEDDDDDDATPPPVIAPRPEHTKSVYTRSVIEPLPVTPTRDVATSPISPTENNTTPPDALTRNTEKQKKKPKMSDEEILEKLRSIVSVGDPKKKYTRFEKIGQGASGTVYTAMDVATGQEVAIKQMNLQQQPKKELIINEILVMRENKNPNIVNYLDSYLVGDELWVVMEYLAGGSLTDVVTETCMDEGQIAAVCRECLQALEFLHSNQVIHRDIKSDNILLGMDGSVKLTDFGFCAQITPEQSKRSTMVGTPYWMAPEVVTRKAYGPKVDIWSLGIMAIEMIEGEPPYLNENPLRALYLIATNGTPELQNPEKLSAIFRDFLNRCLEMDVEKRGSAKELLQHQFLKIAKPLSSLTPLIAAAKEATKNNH

[39] = target: Aurora kinase B (Homo sapiens) (UniProt Q96GD4); assay: Inhibition of AURKB at 3 uM
Sequence of Aurora kinase B (Homo sapiens) (Q96GD4 whole entry): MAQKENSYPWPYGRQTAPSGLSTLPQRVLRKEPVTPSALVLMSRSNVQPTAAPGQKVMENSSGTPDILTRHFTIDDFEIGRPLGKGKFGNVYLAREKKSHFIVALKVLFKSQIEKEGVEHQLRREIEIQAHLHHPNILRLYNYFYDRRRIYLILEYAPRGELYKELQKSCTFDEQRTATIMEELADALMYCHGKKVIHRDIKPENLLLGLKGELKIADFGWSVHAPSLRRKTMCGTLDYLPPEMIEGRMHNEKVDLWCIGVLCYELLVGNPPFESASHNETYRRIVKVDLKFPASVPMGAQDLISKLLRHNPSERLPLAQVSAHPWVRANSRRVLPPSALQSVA

[40] = target: Alpha-2A adrenergic receptor (Homo sapiens) (UniProt P08913); assay: Inhibition of human adrenergic alpha2A receptor at 3 uM
Sequence of Alpha-2A adrenergic receptor (Homo sapiens) (P08913 whole entry): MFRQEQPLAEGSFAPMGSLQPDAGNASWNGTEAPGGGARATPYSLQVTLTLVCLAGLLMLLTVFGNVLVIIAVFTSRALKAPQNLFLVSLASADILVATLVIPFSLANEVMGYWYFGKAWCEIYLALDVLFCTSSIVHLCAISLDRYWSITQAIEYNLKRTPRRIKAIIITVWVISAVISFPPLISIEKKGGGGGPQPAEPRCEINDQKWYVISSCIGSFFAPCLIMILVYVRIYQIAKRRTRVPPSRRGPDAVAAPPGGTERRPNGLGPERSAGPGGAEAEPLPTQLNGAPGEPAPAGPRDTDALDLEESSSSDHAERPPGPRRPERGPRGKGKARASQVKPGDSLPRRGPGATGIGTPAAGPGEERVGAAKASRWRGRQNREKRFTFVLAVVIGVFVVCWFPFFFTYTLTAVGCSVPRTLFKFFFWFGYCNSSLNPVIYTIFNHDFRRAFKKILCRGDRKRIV

[41] = target: Tyrosine-protein kinase BTK (Homo sapiens) (UniProt Q06187); assay: Inhibition of BTK at 3 uM
[42] = target: Serine/threonine-protein kinase 24 (Homo sapiens) (UniProt Q9Y6E0); assay: Inhibition of MST3 at 3 uM
[43] = target: MAP kinase-activated protein kinase 5 (Homo sapiens) (UniProt Q8IW41); assay: Inhibition of MAPKAPK5 at 3 uM
[44] = target: Casein kinase II subunit alpha (Homo sapiens) (UniProt P68400); assay: Inhibition of CSNK2A1 at 3 uM
[45] = target: Serine/threonine-protein kinase B-raf (Homo sapiens) (UniProt P15056); assay: Inhibition of BRAF at 3 uM
Sequence of Serine/threonine-protein kinase B-raf (Homo sapiens) (P15056 whole entry): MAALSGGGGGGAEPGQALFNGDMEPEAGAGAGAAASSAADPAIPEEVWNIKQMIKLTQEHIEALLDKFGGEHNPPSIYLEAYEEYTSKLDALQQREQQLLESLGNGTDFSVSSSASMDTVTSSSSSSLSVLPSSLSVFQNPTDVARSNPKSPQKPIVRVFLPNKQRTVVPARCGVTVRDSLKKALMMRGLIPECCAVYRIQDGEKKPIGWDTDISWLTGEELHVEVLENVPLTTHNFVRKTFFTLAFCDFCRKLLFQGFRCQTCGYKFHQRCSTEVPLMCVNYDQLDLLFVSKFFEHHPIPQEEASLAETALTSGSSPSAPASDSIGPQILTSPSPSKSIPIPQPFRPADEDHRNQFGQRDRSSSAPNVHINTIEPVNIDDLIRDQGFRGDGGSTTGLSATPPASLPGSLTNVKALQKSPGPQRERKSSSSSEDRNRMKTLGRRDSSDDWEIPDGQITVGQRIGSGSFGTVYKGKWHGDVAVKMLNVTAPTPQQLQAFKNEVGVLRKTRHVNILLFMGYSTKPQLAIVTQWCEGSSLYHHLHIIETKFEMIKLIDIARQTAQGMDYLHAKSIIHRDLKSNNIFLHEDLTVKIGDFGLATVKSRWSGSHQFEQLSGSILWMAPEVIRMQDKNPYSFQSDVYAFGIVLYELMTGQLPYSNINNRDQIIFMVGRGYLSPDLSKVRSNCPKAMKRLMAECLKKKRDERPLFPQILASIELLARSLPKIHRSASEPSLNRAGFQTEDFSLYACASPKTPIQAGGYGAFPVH

CN(C)CCOc1cc(-c2cn[nH]c2)ccc1NC(=O)C1COc2ccccc2O1 (stereo not given) [SR-3677]
< 10%: inhibition [1] | inhibition [2] | inhibition [3] | inhibition [5] | inhibition [6] | inhibition [7] | inhibition [9] | inhibition [10] | inhibition [11] | inhibition [12] | inhibition [13] | inhibition [14] | inhibition [15] | inhibition [16] | inhibition [17] | inhibition [18] | inhibition [20] | inhibition [21] | inhibition [22] | inhibition [23] | inhibition [25] | inhibition [26] | inhibition [27] | inhibition [28] | inhibition [29] | inhibition [30] | inhibition [31] | inhibition [34] | inhibition [35] | inhibition [36] | inhibition [37] | inhibition [38] | inhibition [39] | inhibition [41] | inhibition [42] | inhibition [43] | inhibition [44] | inhibition [45]
-2%: inhibition [32]
15%: inhibition [19]
76%: inhibition [40]
88%: inhibition [33]
80%: inhibition at 10 µM [4]
5%: inhibition [8]
-9%: inhibition [24]

Source: ChEMBL document CHEMBL1142492 (J Med Chem, 2008)
